Values after ≈ are worked out from the molar mass of the structure shown. Active and inactive are the calls of the source. The rule behind the calls is not given here.
Assays:
Vero = experiment: Cytotoxicity against Chlorocebus aethiops (African green monkey) Vero cells after 48 hr by neutral red assay; assay type: cell-based, Chlorocebus sabaeus
Plasmodium falciparum [1] = experiment: Antimalarial activity against chloroquine-resistant Plasmodium falciparum W2 after 72 hr by plasmodial LDH assay; assay type: functional, organism-based
Method in brief: (§1)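 Compounds dissolved in DMSO (2 mg/ml stock), serially diluted. Culture at 2% parasitemia and 2% hematocrit in RPMI 1640 with 10% human serum and 60 μg/ml amikacin, under 90% N2/5% O2/5% CO2, 37°C for 72 h. LDH read-out: Malstat reagent 30 min, then NBT/PES 1 h in dark, acetic acid stop, absorbance 650 nm. IC50 from dose–response curves. Chloroquine positive control; 0.25% DMSO vehicle.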

Plasmodium falciparum [2] = experiment: Antimalarial activity against chloroquine-sensitive Plasmodium falciparum D6 after 72 hr by plasmodial LDH assay; assay type: functional, organism-based; method in brief: as §1
Leishmania donovani = experiment: Antileishmanial activity against promastigote form of Leishmania donovani after 48 hr by alamar blue assay; assay type: functional, organism-based
Method in brief: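 A 3-day-old promastigote culture grown in RPMI 1640 with 10% FCS at 26°C was diluted to 5 × 10^5/ml. Drug dilutions were made directly in the cell suspension, then incubated 48 h at 26°C. Growth was read by Alamar blue fluorescence (ex 544/em 590 nm). IC50 came from dose–response curves, with pentamidine and amphotericin B as standards.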

Staphylococcus aureus [3] = experiment: Antibacterial activity against methicillin-resistant Staphylococcus aureus ATCC 33591 at 20 ug/ml; assay type: functional, organism-based
Staphylococcus aureus [4] = experiment: Antibacterial activity against Staphylococcus aureus ATCC 29213 at 20 ug/ml; assay type: functional, organism-based
Pichia kudriavzevii [5] = experiment: Antifungal activity against Pichia kudriavzevii ATCC 6258 at 20 ug/ml; assay type: functional, organism-based
Nakaseomyces glabratus [6] = experiment: Antifungal activity against Candida glabrata ATCC 90030 at 20 ug/ml; assay type: functional, organism-based
Aspergillus fumigatus = experiment: Antifungal activity against Aspergillus fumigatus ATCC 204305; assay type: functional, organism-based
Candida albicans = experiment: Antifungal activity against Candida albicans ATCC 90028; assay type: functional, organism-based
[7] = system: Mycobacterium intracellulare; experiment: Antibacterial activity against Mycobacterium intracellulare ATCC 23068; assay type: functional, organism-based
Pseudomonas aeruginosa = experiment: Antibacterial activity against Pseudomonas aeruginosa ATCC 27853; assay type: functional, organism-based
Escherichia coli = experiment: Antibacterial activity against Escherichia coli ATCC 35218; assay type: functional, organism-based
Cryptococcus neoformans [8] = experiment: Antifungal activity against Cryptococcus neoformans ATCC 90113; assay type: functional, organism-based
Pichia kudriavzevii [9] = experiment: Antifungal activity against Pichia kudriavzevii ATCC 6258; assay type: functional, organism-based
Nakaseomyces glabratus [10] = experiment: Antifungal activity against Candida glabrata ATCC 90030; assay type: functional, organism-based
Cryptococcus neoformans [11] = experiment: Antifungal activity against Cryptococcus neoformans ATCC 90113 at 20 ug/ml; assay type: functional, organism-based
Staphylococcus aureus [12] = experiment: Antibacterial activity against methicillin-resistant Staphylococcus aureus ATCC 33591; assay type: functional, organism-based
Staphylococcus aureus [13] = experiment: Antibacterial activity against Staphylococcus aureus ATCC 29213; assay type: functional, organism-based
[14] = Leishmania donovani, 48 h, read-out: IC50
[15] = Plasmodium falciparum, D6, 72 h, read-out: IC50
[16] = Plasmodium falciparum, W2, 72 h, read-out: IC50

Q: How did the IC50 (Vero) turn out when `Cc1c(O)cc(O)c2c1COC2=O` [5,7-DIHYDROXY-4-METHYLPHTHALIDE] was run?
A: Its IC50 is “Non-toxic”.

Q: What about the IC50 (Plasmodium falciparum [1]) of the same compound?
A: The IC50 was “Not Active”.

Q: What about the IC50 (Plasmodium falciparum [2]) of the same compound?
A: The IC50 was “Not Active”.

Q: What about the IC50 (Leishmania donovani) of the same compound?
A: Its IC50 is “Not Active”.

Q: And the Activity (Staphylococcus aureus [3])?
A: The Activity was “inactive”.

Q: And the Activity (Staphylococcus aureus [4])?
A: Its Activity is “inactive”.

Q: And the Activity (Pichia kudriavzevii [5])?
A: Its Activity is “inactive”.

Q: And the Activity (Nakaseomyces glabratus [6])?
A: Its Activity is “inactive”.

Q: And the Activity (Aspergillus fumigatus)?
A: Its Activity is “inactive”.

Q: What about the Activity (Candida albicans) of the same compound?
A: Its Activity is “inactive”.

Q: And the Activity [7]?
A: The Activity was “inactive”.

Q: What about the Activity (Pseudomonas aeruginosa) of the same compound?
A: Its Activity is “inactive”.

Q: And the Activity (Escherichia coli)?
A: The Activity was “inactive”.

Q: What about the IC50 (Cryptococcus neoformans [8]) of the same compound?
A: The IC50 was 18.1 µg/mL (≈ 100 µM).

Q: For `C[C@@H]1[C@H](O)[C@@H](C)/C=C/C=C/C=C/C=C/C=C/C=C/C=C/[C@H](O[C@@H]2O[C@H](C)[C@@H](O)[C@H](N)[C@@H]2O)C[C@@H]2O[C@](O)(C[C@@H](O)C[C@@H](O)[C@H](O)CC[C@@H](O)C[C@@H](O)CC(=O)O[C@H]1C)C[C@H](O)[C@H]2C(=O)O` [AMPHOTERICIN B], which IC50 (Cryptococcus neoformans [8]) is on record?
A: Its IC50 is 1.23 µg/mL (≈ 1.33 µM).

Q: And the IC50 (Pichia kudriavzevii [9])?
A: The IC50 was 0.36 µg/mL (≈ 0.39 µM).

Q: What about the IC50 (Nakaseomyces glabratus [10]) of the same compound?
A: Its IC50 is 0.32 µg/mL (≈ 0.346 µM).

Q: How did the IC50 (Vero) turn out when `CCC/C=C/C=C/c1c(O)cc(CC=C(C)C)c(O)c1C=O` [DIHYDROAUROGLAUCIN] was run?
A: The IC50 was “Non-toxic”.

Q: And the IC50 (Plasmodium falciparum [1])?
A: Its IC50 is “Not Active”.

Q: And the IC50 (Plasmodium falciparum [2])?
A: The IC50 was “Not Active”.

Q: And the IC50 (Leishmania donovani; [14])?
A: Its IC50 is 20 µg/mL (≈ 66.6 µM).

Q: And the Activity (Staphylococcus aureus [3])?
A: Its Activity is “inactive”.

Q: What about the Activity (Staphylococcus aureus [4]) of the same compound?
A: The Activity was “inactive”.

Q: And the Activity (Pichia kudriavzevii [5])?
A: Its Activity is “inactive”.

Q: What about the Activity (Cryptococcus neoformans [11]) of the same compound?
A: The Activity was “inactive”.

Q: What about the Activity (Aspergillus fumigatus) of the same compound?
A: Its Activity is “inactive”.

Q: What about the Activity (Candida albicans) of the same compound?
A: The Activity was “inactive”.

Q: What about the Activity [7] of the same compound?
A: Its Activity is “inactive”.

Q: What about the Activity (Pseudomonas aeruginosa) of the same compound?
A: The Activity was “inactive”.

Q: And the Activity (Escherichia coli)?
A: The Activity was “inactive”.

Q: What about the IC50 (Nakaseomyces glabratus [10]) of the same compound?
A: Its IC50 is 2.39 µg/mL (≈ 7.96 µM).

Q: How did the IC50 (Vero) turn out when `C=CC(C)(C)c1[nH]c2c(CC=C(C)C)cc(CC=C(C)C)cc2c1C[C@@H]1NC(=O)[C@H](C)NC1=O` [ECHINULIN] was run?
A: The IC50 was “Non-toxic”.

Q: And the IC50 (Plasmodium falciparum [1])?
A: The IC50 was “Not Active”.

Q: What about the IC50 (Plasmodium falciparum [2]) of the same compound?
A: Its IC50 is “Not Active”.

Q: And the IC50 (Leishmania donovani)?
A: Its IC50 is “Not Active”.

Q: And the Activity (Staphylococcus aureus [3])?
A: The Activity was “inactive”.

Q: And the Activity (Staphylococcus aureus [4])?
A: Its Activity is “inactive”.

Q: What about the Activity (Pichia kudriavzevii [5]) of the same compound?
A: Its Activity is “inactive”.

Q: What about the Activity (Cryptococcus neoformans [11]) of the same compound?
A: The Activity was “inactive”.

Q: And the Activity (Nakaseomyces glabratus [6])?
A: The Activity was “inactive”.

Q: And the Activity (Aspergillus fumigatus)?
A: The Activity was “inactive”.

Q: What about the Activity (Candida albicans) of the same compound?
A: Its Activity is “inactive”.

Q: And the Activity [7]?
A: The Activity was “inactive”.

Q: And the Activity (Pseudomonas aeruginosa)?
A: Its Activity is “inactive”.

Q: What about the Activity (Escherichia coli) of the same compound?
A: The Activity was “inactive”.

Q: Which results are given for `CCCCCCCc1c(O)cc(CC=C(C)C)c(O)c1C=O` [FLAVOGLAUCIN]?
A: IC50 (Vero): Non-toxic; IC50 (Plasmodium falciparum [2]; [15]): 3 µg/mL (≈ 9.85 µM); IC50 (Leishmania donovani; [14]): 23 µg/mL (≈ 75.6 µM); Activity (Pichia kudriavzevii [5]): inactive; Activity (Cryptococcus neoformans [11]): inactive; Activity (Nakaseomyces glabratus [6]): inactive; Activity (Aspergillus fumigatus): inactive; Activity (Candida albicans): inactive; Activity [7]: inactive; Activity (Pseudomonas aeruginosa): inactive; Activity (Escherichia coli): inactive; IC50 (Staphylococcus aureus [12]): 10.4 µg/mL (≈ 34.2 µM); IC50 (Staphylococcus aureus [13]): 14.3 µg/mL (≈ 47 µM)

Q: For `CCCCC/C=C/c1c(O)cc(CC=C(C)C)c(O)c1CO`, which IC50 (Vero) is on record?
A: Its IC50 is “Non-toxic”.

Q: What about the IC50 (Plasmodium falciparum [1]; [16]) of the same compound?
A: Its IC50 is 2.8 µg/mL (≈ 9.2 µM).

Q: What about the IC50 (Plasmodium falciparum [2]; [15]) of the same compound?
A: The IC50 was 3 µg/mL (≈ 9.85 µM).

Q: And the IC50 (Leishmania donovani; [14])?
A: The IC50 was 19 µg/mL (≈ 62.4 µM).

Q: And the Activity (Staphylococcus aureus [4])?
A: The Activity was “inactive”.

Q: What about the Activity (Pichia kudriavzevii [5]) of the same compound?
A: Its Activity is “inactive”.

Q: And the Activity (Cryptococcus neoformans [11])?
A: The Activity was “inactive”.

Q: And the Activity (Aspergillus fumigatus)?
A: The Activity was “inactive”.

Q: What about the Activity (Candida albicans) of the same compound?
A: The Activity was “inactive”.

Q: And the Activity [7]?
A: Its Activity is “inactive”.

Q: What about the Activity (Pseudomonas aeruginosa) of the same compound?
A: The Activity was “inactive”.

Q: And the Activity (Escherichia coli)?
A: The Activity was “inactive”.

Q: And the IC50 (Staphylococcus aureus [12])?
A: Its IC50 is 12 µg/mL (≈ 39.3 µM).

Q: What about the IC50 (Nakaseomyces glabratus [10]) of the same compound?
A: Its IC50 is 7.17 µg/mL (≈ 23.6 µM).

Q: With `CCC/C=C/c1cc2c(C=O)c(O)c(CC=C(C)C)cc2o1` as the compound, how does the IC50 (Vero) read?
A: Its IC50 is “Non-toxic”.

Q: What about the IC50 (Plasmodium falciparum [1]; [16]) of the same compound?
A: Its IC50 is 2.8 µg/mL (≈ 9.38 µM).

Q: And the IC50 (Plasmodium falciparum [2]; [15])?
A: The IC50 was 3 µg/mL (≈ 10.1 µM).

Q: What about the Activity (Pichia kudriavzevii [5]) of the same compound?
A: The Activity was “inactive”.

Q: And the Activity (Aspergillus fumigatus)?
A: The Activity was “inactive”.

Q: And the Activity (Candida albicans)?
A: The Activity was “inactive”.

Q: What about the Activity [7] of the same compound?
A: The Activity was “inactive”.

Q: And the Activity (Pseudomonas aeruginosa)?
A: Its Activity is “inactive”.

Q: What about the Activity (Escherichia coli) of the same compound?
A: Its Activity is “inactive”.

Q: What about the IC50 (Staphylococcus aureus [12]) of the same compound?
A: Its IC50 is 5.4 µg/mL (≈ 18.1 µM).

Q: And the IC50 (Staphylococcus aureus [13])?
A: Its IC50 is 7.75 µg/mL (≈ 26 µM).

Q: What about the IC50 (Cryptococcus neoformans [8]) of the same compound?
A: Its IC50 is 5.31 µg/mL (≈ 17.8 µM).

Q: And the IC50 (Nakaseomyces glabratus [10])?
A: Its IC50 is 1.13 µg/mL (≈ 3.79 µM).

Q: What does the source list for `C/C=C/C=C/C=C/c1c(O)cc(CC=C(C)C)c(O)c1C=O` [AUROGLAUCIN]?
A: IC50 (Vero): Non-toxic; IC50 (Leishmania donovani; [14]): 7.5 µg/mL (≈ 25.1 µM); Activity (Staphylococcus aureus [3]): inactive; Activity (Staphylococcus aureus [4]): inactive; Activity (Cryptococcus neoformans [11]): inactive; Activity (Aspergillus fumigatus): inactive; Activity (Candida albicans): inactive; Activity [7]: inactive; Activity (Pseudomonas aeruginosa): inactive; Activity (Escherichia coli): inactive; IC50 (Pichia kudriavzevii [9]): 10.9 µg/mL (≈ 36.6 µM); IC50 (Nakaseomyces glabratus [10]): 7.33 µg/mL (≈ 24.6 µM)

Q: What does the source list for `CCCCC/C=C/c1c(O)cc(CC=C(C)C)c(O)c1C=O` [TETRAHYDROAUROGLAUCIN]?
A: IC50 (Vero): Non-toxic; IC50 (Plasmodium falciparum [1]; [16]): 2.3 µg/mL (≈ 7.61 µM); IC50 (Plasmodium falciparum [2]; [15]): 2.8 µg/mL (≈ 9.26 µM); IC50 (Leishmania donovani; [14]): 22 µg/mL (≈ 72.7 µM); Activity (Staphylococcus aureus [3]): inactive; Activity (Pichia kudriavzevii [5]): inactive; Activity (Cryptococcus neoformans [11]): inactive; Activity (Aspergillus fumigatus): inactive; Activity (Candida albicans): inactive; Activity [7]: inactive; Activity (Pseudomonas aeruginosa): inactive; Activity (Escherichia coli): inactive; IC50 (Staphylococcus aureus [13]): 13.5 µg/mL (≈ 44.7 µM); IC50 (Nakaseomyces glabratus [10]): 6.15 µg/mL (≈ 20.3 µM)
